The values below come from ChEMBL document CHEMBL3352026, “Structure-activity relationship of highly potent galactonoamidine inhibitors toward β-galactosidase (Aspergillus oryzae)” (J Med Chem, 2014).

Bounds are passed on as bounds.

One assay concerns the target T1, Beta-galactosidase (Aspergillus oryzae, UniProt Q2U7N3).
T1 sequence (Q2U7N3 whole entry): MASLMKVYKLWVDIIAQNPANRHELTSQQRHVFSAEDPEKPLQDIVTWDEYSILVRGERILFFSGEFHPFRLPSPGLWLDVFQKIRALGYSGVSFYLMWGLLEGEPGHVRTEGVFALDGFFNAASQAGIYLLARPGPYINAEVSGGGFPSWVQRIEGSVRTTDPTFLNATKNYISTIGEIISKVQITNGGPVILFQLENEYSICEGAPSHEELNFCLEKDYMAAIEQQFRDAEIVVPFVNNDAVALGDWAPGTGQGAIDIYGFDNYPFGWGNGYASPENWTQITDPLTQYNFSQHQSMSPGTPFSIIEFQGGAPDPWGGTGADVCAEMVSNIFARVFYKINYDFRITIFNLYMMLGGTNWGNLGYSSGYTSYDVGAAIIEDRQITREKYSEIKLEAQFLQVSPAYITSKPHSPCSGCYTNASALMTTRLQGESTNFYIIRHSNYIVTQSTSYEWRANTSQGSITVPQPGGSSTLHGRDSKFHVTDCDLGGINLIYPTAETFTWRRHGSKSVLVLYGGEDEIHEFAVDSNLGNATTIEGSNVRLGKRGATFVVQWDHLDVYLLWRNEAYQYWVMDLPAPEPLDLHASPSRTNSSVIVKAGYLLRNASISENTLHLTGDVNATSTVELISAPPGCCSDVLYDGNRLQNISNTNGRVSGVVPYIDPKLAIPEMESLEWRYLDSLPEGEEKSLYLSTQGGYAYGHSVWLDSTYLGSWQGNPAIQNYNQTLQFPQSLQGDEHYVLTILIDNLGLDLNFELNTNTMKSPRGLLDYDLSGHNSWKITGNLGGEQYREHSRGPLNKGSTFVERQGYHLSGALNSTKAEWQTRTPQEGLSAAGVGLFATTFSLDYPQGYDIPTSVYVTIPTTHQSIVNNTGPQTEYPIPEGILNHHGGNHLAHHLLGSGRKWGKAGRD
The assay is described as follows: Inhibition of Aspergillus oryzae beta-galactosidase using 2-chloro-4-nitrophenyl beta-Dgalactopyranoside as substrate by spectrophotometry. Summed up:
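Dextrin-stabilised lyophilised A. oryzae enzyme in 50 mM acetate, pH 5.00, 30 °C, 100 μL. Substrate plus inhibitor preincubated 30 min before enzyme addition. 2-chloro-4-nitrophenolate read at 405 nm. […] For IC50, substrate was fixed, inhibitor 5 × 10⁻⁴–50 μM, read at 60 min against blanks, in duplicate.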

The nature of assay [1]: Inhibition of almond beta-glucosidase. Set-up: species or system Prunus dulcis.
The nature of assay [2]: Inhibition of Caldicellulosiruptor saccharolyticus beta-glucosidase.
The nature of assay [3]: Inhibition of Aspergillus niger beta-glucosidase.

Usually Ki stands for the equilibrium dissociation constant of an inhibitor or competing ligand from its target. Consider `COc1ccc(C/N=C2\N[C@H](CO)[C@H](O)[C@H](O)[C@H]2O)cc1`, for which the affinity at Beta-galactosidase, expressed as Ki, was 17.1 nM. On the same count and under the same terms, then `OC[C@H]1N/C(=N\Cc2ccc(C(F)(F)F)cc2)[C@H](O)[C@@H](O)[C@H]1O`, with 15.7 nM. On to `OC[C@H]1N/C(=N\Cc2ccc(F)cc2)[C@H](O)[C@@H](O)[C@H]1O`, for which, at Beta-galactosidase, the Ki is 10.1 nM. `CC(C)(C)c1ccc(C/N=C2\N[C@H](CO)[C@H](O)[C@H](O)[C@H]2O)cc1` showed a Ki at Beta-galactosidase of 20.6 nM.

`OC[C@H]1N/C(=N\Cc2ccccc2F)[C@H](O)[C@@H](O)[C@H]1O` registered a Ki at Beta-galactosidase of 16.1 nM. On the same count and under the same terms, then `OC[C@H]1N/C(=N\Cc2cccc(F)c2)[C@H](O)[C@@H](O)[C@H]1O`, with 20.3 nM; and `OC[C@H]1N/C(=N\Cc2ccccc2)[C@H](O)[C@@H](O)[C@H]1O`, with 21.1 nM; and `Cc1ccccc1C/N=C1\N[C@H](CO)[C@H](O)[C@H](O)[C@H]1O`, with 23.6 nM.

`Cc1cccc(C/N=C2\N[C@H](CO)[C@H](O)[C@H](O)[C@H]2O)c1`: affinity on Beta-galactosidase was put at a Ki of 29.4 nM. As usually defined, the IC50 is the midpoint of a concentration-inhibition curve. At Beta-galactosidase, `Cc1ccc(C/N=C2\N[C@H](CO)[C@H](O)[C@H](O)[C@H]2O)cc1` came in with an IC50 of 36 nM and a Ki of 8 nM. On Beta-galactosidase, `CCC/N=C1\N[C@H](CO)[C@H](O)[C@H](O)[C@H]1O` yielded a Ki of 149 nM. As to `CCCCCCC/N=C1\N[C@H](CO)[C@H](O)[C@H](O)[C@H]1O`, at Beta-galactosidase, the midpoint of inhibition, the IC50, lay at 107 nM and the affinity corresponds to a Ki of 10.8 nM. At Beta-galactosidase, `CCCCCCCCCCCC/N=C1\N[C@H](CO)[C@H](O)[C@H](O)[C@H]1O` registered a Ki of 48.4 nM. At Beta-galactosidase, `CCCCC(CC)/N=C1\N[C@H](CO)[C@H](O)[C@H](O)[C@H]1O` (stereo partly drawn) showed an IC50 of 22 nM and an inhibition constant Ki of 7.8 nM.

On to `OC[C@H]1N/C(=N\CCCc2ccccc2)[C@H](O)[C@@H](O)[C@H]1O`, for which, at Beta-galactosidase, 36 nM corresponded to half-maximal inhibition (IC50) and the affinity, expressed as Ki, was 8.6 nM. On Beta-galactosidase, `OC[C@H]1N/C(=N\C2CC2)[C@H](O)[C@@H](O)[C@H]1O` displayed an inhibition constant Ki of 31.9 nM. For `OC[C@H]1N/C(=N\C2CCCCC2)[C@H](O)[C@@H](O)[C@H]1O`, on Beta-galactosidase, the half-inhibitory concentration (IC50) was 4800 nM and the Ki was found to be 602 nM.

Consider `OC[C@H]1N/C(=N\CC2CC2)[C@H](O)[C@@H](O)[C@H]1O`, for which, on Beta-galactosidase, the half-inhibitory concentration (IC50) worked out at 0.86 nM and the affinity, expressed as Ki, was 9.5 nM.

On Beta-galactosidase, `OC[C@H]1N/C(=N\CC2CCCCC2)[C@H](O)[C@@H](O)[C@H]1O` came in with an IC50 of 22 nM and a Ki of 11.3 nM. For `OC[C@H]1N/C(=N\CC2CCCCCC2)[C@H](O)[C@@H](O)[C@H]1O`, in that order: 36 nM and 6.3 nM.

As for `N=C1N[C@H](CO)[C@H](O)[C@H](O)[C@H]1O`, the Ki at Beta-galactosidase amounted to 150 nM.

In turn, `O=C1N[C@H](CO)[C@H](O)[C@H](O)[C@H]1O` returned a Ki at Beta-galactosidase of 615 nM. Take `OC[C@H]1N/C(=N/CCc2ccccc2)[C@H](O)[C@@H](O)[C@H]1O`: the Ki in assay [1], in assay [2] and in assay [3] was ≤ 1.2 nM throughout.
